Measured values from the M2OR odorant receptor database.
Where a chain is given by its changes, count along the chain named.

How the values were obtained:
Details in all cases: stereoisomer not certain
OR51B5 (Homo sapiens) = target: T1, OR51B5 (Homo sapiens) (UniProt Q9H339)
T1 sequence (whole entry): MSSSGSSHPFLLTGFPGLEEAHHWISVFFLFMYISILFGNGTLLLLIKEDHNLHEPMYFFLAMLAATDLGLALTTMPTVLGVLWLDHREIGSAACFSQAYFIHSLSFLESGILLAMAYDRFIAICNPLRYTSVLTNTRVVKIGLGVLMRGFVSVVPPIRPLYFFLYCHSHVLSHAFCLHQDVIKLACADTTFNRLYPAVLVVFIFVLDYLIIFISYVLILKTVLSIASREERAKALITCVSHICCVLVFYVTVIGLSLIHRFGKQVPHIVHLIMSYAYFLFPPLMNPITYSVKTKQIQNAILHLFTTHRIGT
Procedure, shortened: (§1)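 Values were gathered from published papers (main text and supplementary material), with extra details requested from the original authors when needed, and checked for typos and inconsistencies. Each receptor–molecule pair is called responsive (active) if the original authors judged the measured signal statistically different from baseline, and non-responsive (inactive) otherwise. Assay methods varied by source, often transient mammalian cell-line luciferase assays. Recorded details include cell line, G-protein, co-transfected protein and tags.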

OR4S2 (Homo sapiens) = target: T2, OR4S2 (Homo sapiens) (UniProt Q8NH73)
T2 sequence (whole entry): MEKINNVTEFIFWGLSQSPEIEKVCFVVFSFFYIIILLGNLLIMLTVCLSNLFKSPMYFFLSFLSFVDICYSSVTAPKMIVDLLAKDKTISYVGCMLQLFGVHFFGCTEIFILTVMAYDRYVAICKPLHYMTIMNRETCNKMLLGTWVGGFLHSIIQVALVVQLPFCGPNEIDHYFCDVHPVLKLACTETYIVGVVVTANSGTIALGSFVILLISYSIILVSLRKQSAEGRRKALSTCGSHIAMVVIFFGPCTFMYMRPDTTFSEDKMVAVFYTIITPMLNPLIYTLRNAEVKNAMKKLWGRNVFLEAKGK
Procedure, shortened: as §1

OR4X1 (Homo sapiens) = target: T3, OR4X1 (Homo sapiens) (UniProt Q8NH49)
T3 sequence (whole entry): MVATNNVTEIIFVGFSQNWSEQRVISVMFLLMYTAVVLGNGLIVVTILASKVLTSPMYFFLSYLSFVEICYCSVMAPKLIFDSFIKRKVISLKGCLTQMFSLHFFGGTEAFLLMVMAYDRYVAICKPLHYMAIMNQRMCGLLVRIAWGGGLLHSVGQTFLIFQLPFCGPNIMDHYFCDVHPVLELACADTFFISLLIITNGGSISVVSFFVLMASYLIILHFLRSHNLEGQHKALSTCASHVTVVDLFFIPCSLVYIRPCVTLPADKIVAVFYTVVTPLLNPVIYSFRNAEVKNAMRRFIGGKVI
Procedure, shortened: as §1

OR4X2 (Homo sapiens) = target: T4, OR4X2 (Homo sapiens) (UniProt Q8NGF9)
T4 sequence (whole entry): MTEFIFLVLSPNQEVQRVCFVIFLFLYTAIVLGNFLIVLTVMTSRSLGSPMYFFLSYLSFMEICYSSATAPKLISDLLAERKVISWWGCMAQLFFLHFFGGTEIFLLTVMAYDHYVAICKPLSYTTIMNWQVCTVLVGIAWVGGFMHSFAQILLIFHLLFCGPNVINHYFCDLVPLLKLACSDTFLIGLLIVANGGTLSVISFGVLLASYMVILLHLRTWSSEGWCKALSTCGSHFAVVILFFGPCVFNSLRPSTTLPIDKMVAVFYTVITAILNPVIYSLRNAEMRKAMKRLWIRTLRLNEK
Procedure, shortened: as §1

OR51A2 (Homo sapiens) = target: T5, OR51A2 (Homo sapiens) (UniProt Q8NGJ7)
T5 sequence (whole entry): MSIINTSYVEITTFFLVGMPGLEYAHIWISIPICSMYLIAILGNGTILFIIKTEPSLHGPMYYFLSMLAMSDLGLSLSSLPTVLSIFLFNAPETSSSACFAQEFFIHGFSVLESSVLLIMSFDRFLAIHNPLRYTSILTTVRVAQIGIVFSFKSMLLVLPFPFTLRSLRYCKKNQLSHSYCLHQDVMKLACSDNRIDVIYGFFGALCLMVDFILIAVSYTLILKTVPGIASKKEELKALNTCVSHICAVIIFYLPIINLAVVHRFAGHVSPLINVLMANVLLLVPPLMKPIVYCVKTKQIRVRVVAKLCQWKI
Procedure, shortened: as §1

OR51A4 (Homo sapiens) = target: T6, OR51A4 (Homo sapiens) (UniProt Q8NGJ6)
T6 sequence (whole entry): T5 sequence (whole entry) with G59E, T94I, S97N, S167N, P227L, E235Q, G267R, M288T, K289N, W311R
Procedure, shortened: as §1

OR51A7 (Homo sapiens) = target: T7, OR51A7 (Homo sapiens) (UniProt Q8NH64)
T7 sequence (whole entry): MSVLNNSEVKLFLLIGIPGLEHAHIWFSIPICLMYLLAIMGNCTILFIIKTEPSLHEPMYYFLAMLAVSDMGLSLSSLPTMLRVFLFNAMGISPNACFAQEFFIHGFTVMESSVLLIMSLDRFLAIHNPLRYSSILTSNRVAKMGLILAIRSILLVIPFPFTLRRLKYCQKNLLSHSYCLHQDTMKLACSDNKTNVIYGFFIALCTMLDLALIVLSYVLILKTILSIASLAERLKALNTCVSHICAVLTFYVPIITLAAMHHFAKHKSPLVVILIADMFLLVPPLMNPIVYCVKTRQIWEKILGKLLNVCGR
Procedure, shortened: as §1

OR51B2 (Homo sapiens) = target: T8, OR51B2 (Homo sapiens) (UniProt Q9Y5P1)
T8 sequence (whole entry): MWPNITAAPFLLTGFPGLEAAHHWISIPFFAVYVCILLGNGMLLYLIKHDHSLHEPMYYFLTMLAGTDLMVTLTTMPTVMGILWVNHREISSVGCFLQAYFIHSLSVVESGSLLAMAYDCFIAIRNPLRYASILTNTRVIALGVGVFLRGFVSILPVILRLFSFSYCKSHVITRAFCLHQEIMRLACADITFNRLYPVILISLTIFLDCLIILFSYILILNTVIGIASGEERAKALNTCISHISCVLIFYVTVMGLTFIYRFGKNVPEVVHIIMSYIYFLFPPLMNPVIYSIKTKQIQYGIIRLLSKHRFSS
Procedure, shortened: as §1

OR51B4 (Homo sapiens) = target: T9, OR51B4 (Homo sapiens) (UniProt Q9Y5P0)
T9 sequence (whole entry): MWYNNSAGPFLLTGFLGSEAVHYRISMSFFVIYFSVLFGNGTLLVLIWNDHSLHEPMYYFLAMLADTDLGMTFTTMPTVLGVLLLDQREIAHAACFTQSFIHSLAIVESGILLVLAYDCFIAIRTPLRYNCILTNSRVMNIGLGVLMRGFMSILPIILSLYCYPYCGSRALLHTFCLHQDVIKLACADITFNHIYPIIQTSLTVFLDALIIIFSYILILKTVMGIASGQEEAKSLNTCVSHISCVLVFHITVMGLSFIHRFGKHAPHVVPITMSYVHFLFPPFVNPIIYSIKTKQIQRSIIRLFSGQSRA
Procedure, shortened: as §1

OR51B6 (Homo sapiens) = target: T10, OR51B6 (Homo sapiens) (UniProt Q9H340)
T10 sequence (whole entry): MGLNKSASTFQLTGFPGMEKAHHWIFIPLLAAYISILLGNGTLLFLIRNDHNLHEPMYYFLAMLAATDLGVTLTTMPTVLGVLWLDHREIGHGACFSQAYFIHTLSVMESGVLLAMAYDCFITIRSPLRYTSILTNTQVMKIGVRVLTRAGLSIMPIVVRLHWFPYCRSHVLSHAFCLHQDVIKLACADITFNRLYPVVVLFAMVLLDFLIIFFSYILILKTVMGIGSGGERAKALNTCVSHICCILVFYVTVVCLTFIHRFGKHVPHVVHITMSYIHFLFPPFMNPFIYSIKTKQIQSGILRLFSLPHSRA
Procedure, shortened: as §1

OR51D1 (Homo sapiens) = target: T11, OR51D1 (Homo sapiens) (UniProt Q8NGF3)
T11 sequence (whole entry): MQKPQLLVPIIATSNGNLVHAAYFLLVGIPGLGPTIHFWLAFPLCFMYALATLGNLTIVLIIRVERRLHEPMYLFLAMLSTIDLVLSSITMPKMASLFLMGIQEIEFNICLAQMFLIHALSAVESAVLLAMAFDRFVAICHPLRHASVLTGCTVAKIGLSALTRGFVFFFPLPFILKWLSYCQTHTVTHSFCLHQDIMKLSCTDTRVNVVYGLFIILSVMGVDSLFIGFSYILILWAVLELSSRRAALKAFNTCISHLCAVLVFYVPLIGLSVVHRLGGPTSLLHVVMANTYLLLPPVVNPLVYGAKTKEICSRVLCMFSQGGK
Procedure, shortened: as §1

OR51E1 (Homo sapiens) = target: T12, OR51E1 (Homo sapiens) (UniProt Q8TCB6)
T12 sequence (whole entry): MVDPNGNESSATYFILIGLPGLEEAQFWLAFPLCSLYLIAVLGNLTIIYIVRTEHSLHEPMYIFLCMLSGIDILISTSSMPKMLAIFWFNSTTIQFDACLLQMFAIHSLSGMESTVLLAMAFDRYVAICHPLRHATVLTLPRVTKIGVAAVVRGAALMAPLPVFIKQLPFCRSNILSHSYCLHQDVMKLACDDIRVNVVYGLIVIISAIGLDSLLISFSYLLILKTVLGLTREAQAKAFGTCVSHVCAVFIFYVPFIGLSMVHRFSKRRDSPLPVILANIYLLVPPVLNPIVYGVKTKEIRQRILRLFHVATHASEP
Procedure, shortened: as §1

OR51E2 (Homo sapiens) = target: T13, OR51E2 (Homo sapiens) (UniProt Q9H255)
T13 sequence (whole entry): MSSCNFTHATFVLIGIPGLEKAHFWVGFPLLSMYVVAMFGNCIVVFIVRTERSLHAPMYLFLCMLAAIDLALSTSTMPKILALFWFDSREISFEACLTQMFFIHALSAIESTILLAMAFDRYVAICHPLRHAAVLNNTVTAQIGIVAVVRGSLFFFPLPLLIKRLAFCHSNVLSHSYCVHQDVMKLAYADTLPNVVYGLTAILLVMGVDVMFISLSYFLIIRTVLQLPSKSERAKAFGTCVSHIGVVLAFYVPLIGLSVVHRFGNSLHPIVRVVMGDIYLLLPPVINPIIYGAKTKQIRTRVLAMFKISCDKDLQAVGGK
Procedure, shortened: as §1

OR51F1 (Homo sapiens) = target: T14, OR51F1 (Homo sapiens) (UniProt A6NGY5)
T14 sequence (whole entry): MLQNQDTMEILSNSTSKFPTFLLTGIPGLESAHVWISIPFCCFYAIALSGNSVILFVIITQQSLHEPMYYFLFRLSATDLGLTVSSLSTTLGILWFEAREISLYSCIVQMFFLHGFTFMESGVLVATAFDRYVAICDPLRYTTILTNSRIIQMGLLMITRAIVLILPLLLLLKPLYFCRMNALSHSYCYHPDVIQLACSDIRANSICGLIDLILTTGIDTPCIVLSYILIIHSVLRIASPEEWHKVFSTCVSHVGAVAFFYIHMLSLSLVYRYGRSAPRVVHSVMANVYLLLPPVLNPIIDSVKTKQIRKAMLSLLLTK
Procedure, shortened: as §1

OR51F2 (Homo sapiens) = target: T15, OR51F2 (Homo sapiens) (UniProt Q8NH61)
T15 sequence (whole entry): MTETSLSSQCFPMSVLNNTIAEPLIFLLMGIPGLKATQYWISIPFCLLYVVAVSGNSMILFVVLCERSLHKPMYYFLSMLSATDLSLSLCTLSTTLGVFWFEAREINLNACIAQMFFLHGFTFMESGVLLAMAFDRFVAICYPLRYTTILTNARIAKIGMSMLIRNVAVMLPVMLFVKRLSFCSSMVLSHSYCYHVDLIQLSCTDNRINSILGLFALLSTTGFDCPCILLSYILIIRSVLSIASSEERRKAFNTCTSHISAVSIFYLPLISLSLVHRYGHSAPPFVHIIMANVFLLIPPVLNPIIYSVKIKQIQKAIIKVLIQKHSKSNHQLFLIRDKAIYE
Procedure, shortened: as §1

OR51G1 (Homo sapiens) = target: T16, OR51G1 (Homo sapiens) (UniProt Q8NGK1)
T16 sequence (whole entry): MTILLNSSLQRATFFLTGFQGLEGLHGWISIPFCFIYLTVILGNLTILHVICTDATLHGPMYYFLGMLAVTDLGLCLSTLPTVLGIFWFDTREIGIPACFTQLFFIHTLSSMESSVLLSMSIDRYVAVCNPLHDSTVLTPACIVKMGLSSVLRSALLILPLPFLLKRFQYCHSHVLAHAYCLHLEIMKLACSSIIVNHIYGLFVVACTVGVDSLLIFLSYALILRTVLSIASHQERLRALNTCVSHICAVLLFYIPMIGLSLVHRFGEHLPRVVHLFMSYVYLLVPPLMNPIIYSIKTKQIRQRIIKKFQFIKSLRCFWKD
Procedure, shortened: as §1

OR51G2 (Homo sapiens) = target: T17, OR51G2 (Homo sapiens) (UniProt Q8NGK0)
T17 sequence (whole entry): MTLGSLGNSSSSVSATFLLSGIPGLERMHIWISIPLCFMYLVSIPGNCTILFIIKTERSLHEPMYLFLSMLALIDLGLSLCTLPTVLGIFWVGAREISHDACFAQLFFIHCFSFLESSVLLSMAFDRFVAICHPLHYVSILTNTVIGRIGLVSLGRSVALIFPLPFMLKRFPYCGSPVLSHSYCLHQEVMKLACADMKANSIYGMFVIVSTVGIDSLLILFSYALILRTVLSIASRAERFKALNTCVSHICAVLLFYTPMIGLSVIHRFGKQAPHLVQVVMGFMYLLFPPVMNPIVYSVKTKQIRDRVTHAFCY
Procedure, shortened: as §1

OR51I1 (Homo sapiens) = target: T18, OR51I1 (Homo sapiens) (UniProt Q9H343)
T18 sequence (whole entry): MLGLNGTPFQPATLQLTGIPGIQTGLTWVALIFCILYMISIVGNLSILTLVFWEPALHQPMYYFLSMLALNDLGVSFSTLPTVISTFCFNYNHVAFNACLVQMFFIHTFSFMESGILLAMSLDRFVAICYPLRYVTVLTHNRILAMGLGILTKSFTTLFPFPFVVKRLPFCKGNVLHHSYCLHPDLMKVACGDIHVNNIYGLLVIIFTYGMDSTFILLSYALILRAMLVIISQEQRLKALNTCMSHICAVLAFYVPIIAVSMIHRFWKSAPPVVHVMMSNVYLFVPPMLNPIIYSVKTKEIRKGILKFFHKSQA
Procedure, shortened: as §1

Measured: odorant receptor agonist call

CCCCCCCCCCCCCCCC(=O)OCC
inactive: OR51B5 (Homo sapiens)

CCCCCCCCCCCC(=O)OC
inactive: OR51B5 (Homo sapiens)

CCC(S)C(C)CO (stereo not given)
inactive: all assays above
